Assay results as given in ChEMBL document CHEMBL4152358, “In vitro and in vivo anti-inflammatory properties of imine resveratrol analogues” (Bioorg Med Chem, 2018).
Activity calls are given as the source filed them. No cut-off for these calls is given here.

Key:
B-cell line = experiment: Antiproliferative activity against LPS-induced B cells isolated from splenocytes of C57/BL6 mouse at 50 uM incubated with LPS for 1 hr followed by compound addition measured after 72 hrs by MTT assay; assay type: functional, cell-based
How it was run: (§1)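 C57BL/6 splenocytes (1x10⁵/well) cultured in RPMI 1640 with 10% FBS. Stimulated 1 h with Con A 5 µg/mL (T cells) or E. coli LPS 1 µg/mL (B cells) at 37°C, 5% CO₂. Treated at 50 µM and cultured 72 h more, then read by MTT. Expressed as % proliferation relative to untreated stimulated cells.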

Mus musculus [1] = experiment: Effect on IL-1beta production in ear tissue of croton oil-induced Balb/c mouse ear edema model at 0.1 mg/ear administered topically immediately post croton oil treatment by ELISA; assay type: functional, organism-based
How it was run: (§2)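 Half of each ear plug from the 4 h croton oil edema test (topical 0.1 mg/ear) was homogenized in extraction buffer (BSA 0.5%, PMSF 0.1%, […], EDTA 10mM, aprotinin 20kIU/ml) and spun at 440g for 15 min at 4 °C. IL-1β, IL-6 or CCL-2 in the supernatant measured by ELISA.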

RAW264.7 [2] = experiment: Antiinflammatory activity in mouse RAW264.7 cells assessed as inhibition of LPS-induced IL-6 production by measuring IL-6 levels incubated with LPS for 1 hr followed by compound addition measured after 48 hrs by ELISA (reference value: 2.9 +/- 0.3 ng/ml); assay type: functional
RAW264.7 [3] = experiment: Antiinflammatory activity in mouse RAW264.7 cells assessed as inhibition of LPS/IFNgamma-induced NO production by measuring NO levels incubated with LPS/IFNgamma for 1 hr followed by compound addition measured after 48 hrs by Griess assay (reference value: 55 +/- 2.6 microM); assay type: functional
Mus musculus [4] = experiment: Antiinflammatory activity in croton oil-induced Balb/c mouse ear edema model assessed as inhibition of leucocyte infiltration at 0.1 mg/ear administered topically immediately post croton oil treatment and measured after 4 hrs by hematoxylin and eosin staining based light microscopic method; assay type: functional, organism-based
How it was run: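 Ear plugs from the 4 h croton oil edema test in Balb/c mice were fixed 24 h in 70% ethanol, kept in 10% formalin, paraffin-embedded and cut at 4 µm. Sections stained with H&E and leucocyte infiltration judged qualitatively by light microscopy at 400x.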

RAW264.7 [5] = experiment: Antiinflammatory activity in mouse RAW264.7 cells assessed as inhibition of LPS/IFNgamma-induced NO production at 50 uM incubated with LPS/IFNgamma for 1 hr followed by compound addition measured after 48 hrs by Griess assay relative to control; assay type: functional
RAW264.7 [6] = experiment: Antiinflammatory activity in mouse RAW264.7 cells assessed as inhibition of LPS-induced IL-12 production by measuring IL-12 levels incubated with LPS for 1 hr followed by compound addition measured after 48 hrs by ELISA (reference value: 4839.2 +/- 2.2 pg/ml); assay type: functional
Mus musculus [7] = experiment: Inhibition of IL-6 production in ear tissue of croton oil-induced Balb/c mouse ear edema model at 0.1 mg/ear administered topically immediately post croton oil treatment by ELISA; assay type: functional, organism-based; how it was run: as §2
Murine T-cell line = experiment: Antiproliferative activity against Con-A-induced T cells isolated from splenocytes of C57/BL6 mouse at 50 uM incubated with Con-A for 1 hr followed by compound addition measured after 72 hrs by MTT assay; assay type: functional, cell-based; how it was run: as §1
Mus musculus [8] = experiment: Inhibition of CCL-2 production in ear tissue of croton oil-induced Balb/c mouse ear edema model at 0.1 mg/ear administered topically immediately post croton oil treatment by ELISA; assay type: functional, organism-based; how it was run: as §2
Mus musculus [9] = experiment: Inhibition of myeloperoxidase activity in ear tissue of croton oil-induced Balb/c mouse ear edema model at 0.1 mg/ear administered topically immediately post croton oil treatment by spectrophotometric method; assay type: functional, organism-based
How it was run: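 Ear tissue homogenized in PBS and the pellet resuspended in 0.5% HTAB, then given 3 freeze/thaw cycles. Cleared supernatant mixed 1:1 with 6 mM o-phenylenediamine in 10 mM citrate pH 4.5, with 20% H₂O₂ added. Stopped after 15 min with 1 M H₂SO₄ and read spectrophotometrically.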

RAW264.7 [10] = experiment: Antiinflammatory activity in mouse RAW264.7 cells assessed as inhibition of LPS-induced TNFalpha production by measuring TNFalpha levels incubated with LPS for 1 hr followed by compound addition measured after 48 hrs by ELISA (reference value: 58.6 +/- 7.4 ng/ml); assay type: functional
RAW264.7 [11] = experiment: Antiinflammatory activity in mouse RAW264.7 cells assessed as inhibition of LPS-induced CCL-2 production by measuring CCL-2 levels incubated with LPS for 1 hr followed by compound addition measured after 48 hrs by ELISA (reference value: 12.73 +/- 0.10 ng/ml); assay type: functional
RAW264.7 [12] = experiment: Immunomodulatory activity in LPS-stimulated mouse RAW264.7 cells assessed as decrease in CD80 expression at 50 uM incubated with LPS for 1 hr followed by compound addition measured after 24 hrs by flow cytometry; assay type: functional, cell-based
How it was run: (§3)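 RAW 264.7 cells (4 x 10⁵/well, triplicate) given E. coli LPS 1 µg/mL for 1 h, then treated at 50 µM for 24 h. Cells Fc-blocked with anti-CD16/32 and stained with FITC anti-CD80, anti-CD86 or anti-MHC II (I-A^b). Two independent experiments.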

RAW264.7 [13] = experiment: Immunomodulatory activity in LPS-stimulated mouse RAW264.7 cells assessed as decrease in MHC-2 expression at 50 uM incubated with LPS for 1 hr followed by compound addition measured after 24 hrs by flow cytometry; assay type: functional, cell-based; how it was run: as §3
RAW264.7 [14] = experiment: Immunomodulatory activity in LPS-stimulated mouse RAW264.7 cells assessed as decrease in CD86 expression at 50 uM incubated with LPS for 1 hr followed by compound addition measured after 24 hrs by flow cytometry; assay type: functional, cell-based; how it was run: as §3
J774.A1 = experiment: Antiinflammatory activity in mouse J774A.1 cells assessed as inhibition of LPS-induced IL-1beta production by measuring IL-1beta levels incubated with LPS for 1 hr followed by compound addition measured after 24 hrs by ELISA (reference value: 382.3 +/- 50 pg/ml); assay type: functional
[15] = Antioxidant activity assessed as DPPH radical scavenging activity after 30 mins by spectrophotometric method; assay type: functional
How it was run: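 Left 30 min at room temperature in the dark and absorbance read at 510 nm. IC50 taken graphically from the linear range of the concentration versus scavenging plot. Run twice, each in triplicate.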

Mus musculus [16] = experiment: Antiinflammatory activity in Balb/c mouse ear edema model assessed as inhibition of croton oil-induced ear edema at 0.1 mg/ear administered topically immediately post croton oil treatment and measured after 4 hrs relative to control; assay type: functional
How it was run: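 Female Balb/c mice 8–10 weeks old (n = 6/group). 20 µL of 2.5% v/v croton oil applied to the inner surface of the right ear, acetone vehicle to the left. Treatment given topically straight after, 0.1 mg/ear in 20 µL, with acetone as negative control. Killed at 4 h and 6 mm plugs taken from both ears. Edema read as right minus left ear plug weight, mean S.D.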

RAW264.7 [17] = experiment: Cytotoxicity against mouse RAW264.7 cells assessed as reduction in cell viability at 50 uM after 48 hrs by MTT assay; assay type: cell-based; settings: raw264.7, 48 h
How it was run: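 RAW264.7 cells seeded at 2 x 10⁵/well and grown 24 h, then exposed to 25 or 50 µM (ethanol ≤1%) for 48 h. MTT 0.5 mg/mL added for 2 h at 37 °C, formazan dissolved in DMSO, OD read at 595 nm. Viability given relative to untreated control, mean SD.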

Peritoneal macrophage = experiment: Cytotoxicity against C57/BL6 mouse peritoneal macrophages assessed as reduction in cell viability at 50 uM after 48 hrs by MTT assay; assay type: cell-based
RAW264.7 [18] = experiment: Cytotoxicity against mouse RAW264.7 cells assessed as reduction in cell viability at >= 100 uM after 48 hrs by MTT assay; assay type: cell-based; settings: raw264.7, 48 h

Row | SMILES | Activity (B-cell line) | Activity (RAW264.7 [2]) [ng/mL] | Activity (RAW264.7 [3]) [µM] | inhibition at 50 µM (RAW264.7 [5]) [%] | Activity (RAW264.7 [6]) [pg/mL] | Activity (Murine T-cell line) | Activity (RAW264.7 [10]) [ng/mL] | Activity (RAW264.7 [11]) [ng/mL] | Activity (RAW264.7 [12]) | Activity (RAW264.7 [13]) | Activity (J774.A1) [pg/mL] | IC50 [15] [µM] | Activity (RAW264.7 [17]) | Activity (Peritoneal macrophage) | further results
1 | COc1ccc(/C=N/c2ccccc2O)cc1 | Active | 2.1 | 4.8 | 90 | 4.7 | Active | 44.2 | 7.9 | Active | inactive | 88.2 | 45.8 | – | – | Activity (Mus musculus [1]): inactive; inhibition of leucocyte infiltration (qualitative) (Mus musculus [4]): Active; inhibition (Mus musculus [7]): Active; inhibition (Mus musculus [8]): Active; inhibition (Mus musculus [9]): Active; Activity (RAW264.7 [14]): Active; inhibition (INH) (Mus musculus [16]): 40%
2 | O=[N+]([O-])c1ccc(N/N=C/c2cc(Br)ccc2O)c([N+](=O)[O-])c1 | – | – | – | – | – | – | – | – | – | – | – | – | Toxic | Toxic | –
3 | Oc1ccccc1/C=N/c1ccccc1O | Active | 2.5 | 5.9 | 90 | 5.5 | Active | 58.4 | 7.2 | inactive | inactive | 62.3 | 35.9 | – | – | –
4 | O=C(O)c1ccc(/C=N/c2ccccc2O)cc1 | Active | 2.2 | 9.5 | 90 | 12.7 | Active | 30.6 | 3.7 | Active | inactive | 53.4 | 36.6 | – | – | Activity (Mus musculus [1]): inactive; inhibition of leucocyte infiltration (qualitative) (Mus musculus [4]): Active; inhibition (Mus musculus [7]): Active; inhibition (Mus musculus [8]): Active; inhibition (Mus musculus [9]): Active; Activity (RAW264.7 [14]): Active; inhibition (INH) (Mus musculus [16]): 40%
5 | COc1ccc(/C=N/c2ccccc2O)cc1O | – | 2.4 | 8.1 | 90 | 7.7 | – | 60.5 | 9.7 | Active | inactive | 120.3 | 34.5 | – | – | –
6 | COc1ccc(/C=N/Nc2ccccc2)c(O)c1 | – | – | – | – | – | – | – | – | – | – | – | – | Toxic | Toxic | –
7 | O=C(O)c1ccccc1/C=N/c1ccccc1O | Active | 2.3 | 22.6 | – | 34 | Active | 57.4 | 6.1 | inactive | inactive | 76.7 | 34.1 | – | – | –
8 | Oc1ccc(/C=N/c2ccccc2O)c(O)c1 | – | 2.3 | 14.6 | 90 | 9.3 | – | 44.8 | 5.5 | Active | inactive | 188.3 | 49.1 | – | – | –
9 | O=[N+]([O-])c1ccc(/C=N/c2ccccc2S)cc1 | – | – | – | – | – | – | – | – | – | – | – | – | Toxic | Toxic | –
10 | Oc1ccc(/C=C/c2cc(O)cc(O)c2)cc1 [RESVERATROL] | Active | 1.6 | 44.5 | 25 | 1036 | Active | 31 | 6.6 | Active | inactive | 159.7 | 65.6 | Non-Toxic | – | Activity (Mus musculus [1]): inactive; inhibition of leucocyte infiltration (qualitative) (Mus musculus [4]): Active; inhibition (Mus musculus [7]): inactive; inhibition (Mus musculus [8]): inactive; inhibition (Mus musculus [9]): Active; Activity (RAW264.7 [18]): Toxic; Activity (RAW264.7 [14]): Active; inhibition (INH) (Mus musculus [16]): 40%
11 | C[C@@H]1C[C@H]2[C@@H]3CCC4=CC(=O)C=C[C@]4(C)[C@@]3(F)[C@@H](O)C[C@]2(C)[C@@]1(O)C(=O)CO [DEXAMETHASONE] | – | – | – | – | – | – | – | – | – | – | – | – | – | – | inhibition of leucocyte infiltration (qualitative) (Mus musculus [4]): Active; inhibition (INH) (Mus musculus [16]): 90%
12 | O=C(O)c1ccc(/C=N/Nc2ccc([N+](=O)[O-])cc2[N+](=O)[O-])cc1 | – | – | – | – | – | – | – | – | – | – | – | – | Toxic | Toxic | –
13 | COc1ccc(/C=N/Nc2ccc([N+](=O)[O-])cc2[N+](=O)[O-])cc1O | – | – | – | – | – | – | – | – | – | – | – | – | Toxic | Toxic | –
14 | O=C(O)c1ccc(/C=N/Nc2ccccc2)cc1 | – | – | – | – | – | – | – | – | – | – | – | – | Toxic | Toxic | –
